Here are results for 30 compounds from ChEMBL document CHEMBL1153910, “Salicylate-urea-based soluble epoxide hydrolase inhibitors with high metabolic and chemical stabilities” (Bioorg Med Chem Lett, 2009).

Data set [1] concerns the target T1, Bifunctional epoxide hydrolase 2 (Homo sapiens, UniProt P34913).
T1 sequence (P34913 whole entry): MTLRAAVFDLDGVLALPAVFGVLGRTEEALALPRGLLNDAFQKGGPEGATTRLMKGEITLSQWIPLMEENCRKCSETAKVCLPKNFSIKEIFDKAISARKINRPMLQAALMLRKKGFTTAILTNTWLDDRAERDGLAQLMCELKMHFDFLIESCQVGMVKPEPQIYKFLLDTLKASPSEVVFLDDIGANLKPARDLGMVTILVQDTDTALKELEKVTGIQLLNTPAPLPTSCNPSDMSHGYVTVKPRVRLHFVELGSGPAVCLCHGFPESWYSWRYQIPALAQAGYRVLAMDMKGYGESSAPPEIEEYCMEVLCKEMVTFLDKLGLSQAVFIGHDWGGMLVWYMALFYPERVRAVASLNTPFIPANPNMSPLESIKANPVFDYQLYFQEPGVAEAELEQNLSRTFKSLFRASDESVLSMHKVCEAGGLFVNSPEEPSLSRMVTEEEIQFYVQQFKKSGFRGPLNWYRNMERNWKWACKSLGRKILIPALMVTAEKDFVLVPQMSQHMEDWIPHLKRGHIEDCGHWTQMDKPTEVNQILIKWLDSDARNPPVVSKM
Put plainly: Inhibition of human soluble epoxide hydrolase by fluorescence assay. Summed up: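 Recombinant human sEH was used, with inhibition measured by a kinetic fluorescent assay and reported as IC50.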

Data set [2] in a line: Metabolic stability in human liver S9 fraction in absence of NADPH assessed as residual parent compound remaining. It is filed as ADME, subcellular. In outline: (§1)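 Compounds were incubated with human liver S9 fraction, with or without NADPH. Residual parent compound is given as a percentage remaining.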
Data set [3] in a line: Metabolic stability in human liver S9 fraction in presence of NADPH assessed as residual parent compound remaining. It is filed as ADME, subcellular. In outline: as §1
Data set [4] is described as follows: Chemical stability assessed as compound hydrolysis after 15 mins in 40 mM NaOH at 22 degC. It counts as physicochemical. The note with it: 0.25 h.
The nature of data set [5]: Tmax in dog at 0.3 mg/kg, po. It counts as ADME, organism-based, Canis lupus familiaris. Details: dose 0.3 mg/kg, route oral. Particulars: in vivo. In outline:
(§2)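 Dogs were dosed by oral gavage at 0.3 mg/kg in tri-olein-rich oil. Blood concentration–time profiles were followed, and pharmacokinetic parameters were derived from those profiles.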

The nature of data set [6]: Chemical stability assessed as compound remaining after 7 hrs in 40 mM NaOH at 22 degC. It is filed as physicochemical. Particulars: read-out: Activity.
A short description of data set [7]: Octanol-water distribution coefficient, log P of the compound. It counts as physicochemical. In outline: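 Partitioning was between buffer-saturated 1-octanol and 0.1 M sodium phosphate buffer, pH 7.4. Compound concentration was measured in each phase, and logP = log10([octanol]/[buffer]).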
Data set [8] in a line: Cmax in dog at 0.3 mg/kg, po. It is filed as ADME, organism-based, Canis lupus familiaris. Details: dose 0.3 mg/kg, route oral. The note with it: in vivo. In outline:
as §2

A short description of data set [9]: Half life in dog at 0.3 mg/kg, po. Particulars: in vivo. Details: dose 0.3 mg/kg, route oral. It counts as ADME, organism-based, Canis lupus familiaris. Summed up: as §2
Data set [10] is described as follows: AUC (0 to 24 hrs) in dog at 0.3 mg/kg, po. It counts as ADME, organism-based, Canis lupus familiaris. Details: time < 24 hr, dose 0.3 mg/kg, route oral. The note with it: plasma. In outline: as §2
The nature of data set [11]: AUC (0 to infinity) in dog at 0.3 mg/kg, po. It counts as ADME, organism-based, Canis lupus familiaris. Details: time infinity, dose 0.3 mg/kg, route oral. Particulars: plasma. In outline:
as §2

The target of data set [12] is Prostaglandin G/H synthase 1 (Homo sapiens) (UniProt P23219). As to the kind of experiment: Inhibition of COX1 at 10 uM by fluorescence assay.
Data set [13] addresses T2, Prostaglandin G/H synthase 2 (Homo sapiens) (UniProt P35354).
T2 sequence (whole entry): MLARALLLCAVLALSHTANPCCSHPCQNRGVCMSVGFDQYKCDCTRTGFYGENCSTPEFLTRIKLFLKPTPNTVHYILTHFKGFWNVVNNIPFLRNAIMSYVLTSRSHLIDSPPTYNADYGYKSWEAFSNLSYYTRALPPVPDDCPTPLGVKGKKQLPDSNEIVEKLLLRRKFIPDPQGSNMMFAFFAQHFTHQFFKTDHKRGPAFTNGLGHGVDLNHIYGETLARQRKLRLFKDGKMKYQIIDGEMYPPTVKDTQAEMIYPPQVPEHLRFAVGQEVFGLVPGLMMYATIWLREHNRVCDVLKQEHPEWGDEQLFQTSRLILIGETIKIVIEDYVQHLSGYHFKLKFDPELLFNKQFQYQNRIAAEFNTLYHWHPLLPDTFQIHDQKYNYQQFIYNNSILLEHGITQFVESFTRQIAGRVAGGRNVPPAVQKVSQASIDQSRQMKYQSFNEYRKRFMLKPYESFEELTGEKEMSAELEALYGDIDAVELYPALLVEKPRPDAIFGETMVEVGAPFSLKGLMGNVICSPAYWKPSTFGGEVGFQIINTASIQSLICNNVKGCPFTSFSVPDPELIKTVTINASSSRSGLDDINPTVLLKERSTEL
Put plainly: Inhibition of COX2 at 10 uM by fluorescence assay.

The nature of data set [14]: Solubility in 0.1 M sodium phosphate buffer at pH 7.4.
The nature of data set [15]: Chemical stability in 40 mM NaOH at 22 degC. It is filed as physicochemical.

Each structure is given as a SMILES string. Values after ≈ are worked out from the molar mass of the structure shown. Active and inactive are the calls of the source. Bounds are passed on as bounds.

Prostaglandin G/H synthase 1 (Homo sapiens), sequence (P23219 whole entry): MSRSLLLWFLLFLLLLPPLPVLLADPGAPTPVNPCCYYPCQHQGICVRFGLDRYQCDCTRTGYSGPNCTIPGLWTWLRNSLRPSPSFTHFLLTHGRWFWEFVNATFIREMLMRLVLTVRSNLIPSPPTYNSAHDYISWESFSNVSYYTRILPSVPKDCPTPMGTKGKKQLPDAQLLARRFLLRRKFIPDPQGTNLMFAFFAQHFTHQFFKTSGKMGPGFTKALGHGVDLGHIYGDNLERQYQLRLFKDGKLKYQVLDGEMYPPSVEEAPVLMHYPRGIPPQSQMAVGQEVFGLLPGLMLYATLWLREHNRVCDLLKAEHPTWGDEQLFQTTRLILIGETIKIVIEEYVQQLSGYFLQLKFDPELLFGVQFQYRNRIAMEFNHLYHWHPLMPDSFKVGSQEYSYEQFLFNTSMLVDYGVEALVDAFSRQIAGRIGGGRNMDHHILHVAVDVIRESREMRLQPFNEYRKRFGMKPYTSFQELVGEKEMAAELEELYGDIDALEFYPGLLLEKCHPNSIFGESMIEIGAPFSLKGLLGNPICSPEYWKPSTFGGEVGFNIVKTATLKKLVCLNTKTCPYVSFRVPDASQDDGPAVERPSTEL

The compound `O=C(Nc1ccccc1O)NC12CC3CC(CC(C3)C1)C2` displayed an IC50 in [1] of 139 nM.
On to `COC(=O)c1cc(NC(=O)NC23CC4CC(CC(C4)C2)C3)ccc1O`, for which the IC50 in data set [1] is 12 nM. Further, the Stability in data set [2] worked out at 46%; in data set [3] it was 51%.
In [1], `O=C(Nc1ccc(C(=O)O)cc1)NC12CC3CC(CC(C3)C1)C2` yielded an IC50 of 1410 nM.
The same measure, in the same setting: as for `O=C(Nc1cccc(C(=O)O)c1)NC12CC3CC(CC(C3)C1)C2`, the figure is 365 nM; as for `O=C(Nc1cccc(OC(=O)c2ccccc2)c1)NC12CC3CC(CC(C3)C1)C2`, 5.1 nM.
Regarding `CC(=O)Oc1ccc(NC(=O)NC23CC4CC(CC(C4)C2)C3)cc1`, half-maximal inhibition in data set [1] (IC50) was put at 3.9 nM. The Stability in data set [2] was less than 0.1%; in data set [3] it was less than 0.1%; in data set [4] it was “Unstable”.
Regarding `COc1cccc(NC(=O)NC23CC4CC(CC(C4)C2)C3)c1`, the IC50 in [1] was 4.7 nM.
In the case of `COC(=O)c1cccc(NC(=O)NC23CC4CC(CC(C4)C2)C3)c1`, the IC50 in data set [1] worked out at 14 nM.
For the compound `O=C(O)CCc1ccc(NC(=O)NC23CC4CC(CC(C4)C2)C3)cc1`, in data set [1], the IC50 was found to be 126 nM.
In turn, `O=C(Nc1ccc(O)c(C(=O)O)c1)NC12CC3CC(CC(C3)C1)C2` returned an IC50 in [1] of 116 nM.
With `COc1ccc(NC(=O)NC23CC4CC(CC(C4)C2)C3)cc1`, in [1], the midpoint of inhibition, the IC50, lay at 14 nM.
In [1], `O=C(Nc1ccc(OC(=O)c2ccccc2)cc1)NC12CC3CC(CC(C3)C1)C2` displayed an IC50 of 11 nM. Moreover, the Stability in [2] was 32%; in data set [3], 31%; in data set [4] it was “Unstable”.
In turn, `O=C(O)CCCc1ccc(NC(=O)NC23CC4CC(CC(C4)C2)C3)cc1` gave an IC50 in data set [1] of 19.9 nM.
In [1], `COC(=O)c1ccc(NC(=O)NC23CC4CC(CC(C4)C2)C3)cc1O` had an IC50 of 2.8 nM. For the same compound, the Tmax in data set [5] is 1 h. Further, the Stability is given as 93% in [2] and 89% in data set [3]. Further, the remaining at 7 h in data set [6] is 80%. In data set [7], this compound returned a logP of more than 4.1. The peak level in data set [8] (Cmax) was 45 nM. Moreover, in [9], the half-life was 7.9 h. This compound came in with an area under the curve AUC(0-t) at 24 h in data set [10] of 0.189 µM·h. This compound also came in with an AUC(0-inf) in [11] of 0.209 µM·h. Moreover, the result in data set [12] and in [13] was inactive. The solubility in [14] was 200 µg/mL (≈ 581 µM).
Compound `COC(=O)CCCc1ccc(NC(=O)NC23CC4CC(CC(C4)C2)C3)cc1` yielded an IC50 in [1] of 3.1 nM.
Turning to `CN1CCN(C(=O)c2cccc(NC(=O)NC34CC5CC(CC(C5)C3)C4)c2)CC1`, the midpoint of inhibition in [1], the IC50, lay at 35 nM.
Turning to `O=C(O)CCCCCCCCCCCNC(=O)NC12CC3CC(CC(C3)C1)C2`, the Tmax in data set [5] came to 0.5 h. In data set [8], the concentration peaked (Cmax) at 18 nM. Moreover, the half-life in [9] was 2.9 h. Moreover, the AUC(0-t) at 24 h in [10] amounted to 0.0522 µM·h. In addition, the AUC(0-inf) in data set [11] stood at 0.0524 µM·h.
Turning to `O=C(Nc1ccc(O)cc1)NC12CC3CC(CC(C3)C1)C2`, the IC50 in data set [1] worked out at 24 nM.
`COC(=O)Cc1ccc(NC(=O)NC23CC4CC(CC(C4)C2)C3)cc1` gave an IC50 in [1] of 4 nM.
On to `O=C(Nc1ccccc1)NC12CC3CC(CC(C3)C1)C2`, for which, in data set [1], inhibition was half-maximal at 17 nM (IC50).
In data set [1], `CC(=O)Oc1cccc(NC(=O)NC23CC4CC(CC(C4)C2)C3)c1` gave an IC50 of 5.8 nM.
Compound `O=C(Nc1cccc(C(=O)N2CCOCC2)c1)NC12CC3CC(CC(C3)C1)C2` had an IC50 in data set [1] of 25 nM.
In data set [1], `COC(=O)c1ccc(NC(=O)NC23CC4CC(CC(C4)C2)C3)cc1` yielded an IC50 of 4.1 nM. The values for the Stability in data set [2] and in data set [3] were 97% and 95%, respectively. Moreover, the half-life in [15] is 2 h. This compound displayed a logP in [7] of more than 3.9. In data set [14], this compound gave a solubility of 400 µg/mL (≈ 1220 µM).
Regarding `COc1ccccc1NC(=O)NC12CC3CC(CC(C3)C1)C2`, the midpoint of inhibition in data set [1], the IC50, lay at 8540 nM.
In [1], `O=C(Nc1ccc(C(=O)O)c(O)c1)NC12CC3CC(CC(C3)C1)C2` came in with an IC50 of 71 nM. Moreover, the logP in data set [7] (read-out: logP) came to 1.6. This compound had a solubility in data set [14] of 199000 µg/mL (≈ 602000 µM).
In data set [1], `O=C(Nc1cccc(C(=O)N2CCC(N3CCOCC3)CC2)c1)NC12CC3CC(CC(C3)C1)C2` registered an IC50 of 29 nM.
In data set [1], `COC(=O)CCc1ccc(NC(=O)NC23CC4CC(CC(C4)C2)C3)cc1` yielded an IC50 of 2.2 nM.
Same read-out and setting: as for `O=C(O)Cc1ccc(NC(=O)NC23CC4CC(CC(C4)C2)C3)cc1`, the figure is 392 nM; as for `O=C(Nc1cccc(O)c1)NC12CC3CC(CC(C3)C1)C2`, 28 nM.
Turning to `CCOCCOCCOc1cccc(NC(=O)NC23CC4CC(CC(C4)C2)C3)c1`, the Stability in data set [3] was 56%.

A word on the IC50: it is the concentration that inhibits the measured activity by half. Read a low IC50 as greater potency in that assay. The Tmax is the time at which the peak concentration occurs. In general, logP refers to a log measure of how a compound divides between an organic and an aqueous phase. Broadly, the Cmax is the maximum level reached in the sampled fluid or tissue. As a reminder, the half-life is the time needed for the level to fall by half in the phase considered. The AUC(0-t) is the area under the concentration-time curve up to a stated or last time point. Read a low AUC(0-t) as low exposure. Usually AUC(0-inf) stands for total exposure, with the tail of the curve extrapolated. A low value points to less exposure. In general, solubility refers to the concentration that dissolves in the medium under given conditions. Higher therefore signals a readily soluble substance.
